Results: the EternaBench riboswitch data

Tested on: MS2 coat protein
Experiment: apparent Kd, MS2 coat protein; higher = weaker binding; RNA-MaP array; FMN 200 µM where present
In short: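 On Illumina sequencing-chip clusters, designs were transcribed by stalled E. coli RNA polymerase and titrated with SNAP-549-labelled MS2 coat protein (0.7 or 1.5 nM, doubling to 3 µM), without and then with constant ligand, in 100 mM Tris-HCl pH 7.5, 80 mM KCl, 4 mM MgCl2, BSA, DTT, yeast tRNA and Tween-20. Apparent Kd is the median of filtered per-cluster curve fits to green signal normalised to red-channel RNA signal and control-cluster median Fmax.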

[1] = designed as: ON switch for flavin mononucleotide, no ligand
[2] = ligand present: flavin mononucleotide, designed as: ON switch for flavin mononucleotide
[3] = designed as: OFF switch for flavin mononucleotide, no ligand
[4] = ligand present: flavin mononucleotide, designed as: OFF switch for flavin mononucleotide

Sequence | apparent Kd [1] [nM] | apparent Kd [2] [nM] | apparent Kd [3] [nM] | apparent Kd [4] [nM]
GCUCGUCGUGGAAGAGCAAAAGGACAGGAUAUCGCUUAAACAUGAGGAUCACCCAUGUCCGUUAACGAGAAGGGUCGAAUAAAU | 138 | 24.3 | – | –
CGGCAAGUCACAGGAUAUGGUGAUGUACAUGAGGAUCACCCAUGUCCGUCUUCUCUCACAAGAUGCCAGAAGGGUGACUCCCGG | 852 | 120 | – | –
ACCAAGCGAGGAUAUACUUAGAUUUUUUCGUUUAGUCUCGAACAUGAGGAUCACCCAUGUAGAAGGUGCUUCAC | – | – | 47.8 | 46.5
CUUCUUGGGCAAGGAUAUCCUGUGCGGUUCCGGCUCGUGUCUGUCACAUGAGGAUCACCCAUGUGGGAGAAGGUGCCUGCGGUC | – | – | 6.15 | 6.79
GCGCAUUUAAGAUUUAUAUAAUUUUCAGAAGGUGAAUAGUCGACAUGAGGAUCACCCAUGUAAUUCAAGGAUAUGAUUUAGCGC | 59.6 | 10.1 | – | –
UAAUGACAUGUAGGAUAUCGAGGCCUAUGGCCUCGAGAAGGACAUGAGGAUCACCCAUGUAUUCCGAAUGAAUCAAAUAAUAAA | – | – | 15.6 | 30.8
AAGCCCUGAGGAUAUCCCAACUCGCACAUGAGGAUCACCCAUGUCCUCCUCUGGGCUUCGGGAGAAGGCAGGUCUC | – | – | 43.1 | 114
AAUAUACAUGAGGAUCACCCAUGUUUUGGUGUAUGAGGAUAUAAAAACAAUUACAUAAAAUUAGAAGGCAUAACUA | 28.2 | 24 | – | –
AAGUUUGUACGAGGAUAUCAGUUGUAUCUAAAUUCAACAUGAGGAUCACCCAUGUUGCAAUGGAGUGAGAAGGCGUGUGGGCAA | 31.3 | 22.8 | – | –
GUAUAUCACUAAGGAUAUCUGUAAUUUGUUGAAACAUGAGGAUCACCCAUGUUCAUGAAUUUAUAGGAGAAGGUAGAGAUAUAC | 4.24 | 4.15 | – | –
CUUUUGUGAGGAUAUCAGUAGUAAAUUAAUAAAAUUACUACUGAGAAGGCACAUGAGGAUCACCCAUGUUCCUU | – | – | 14.5 | 29.5
AGUGUCGGCACAGGAUAUGAGAUGCCGGCAGACAUGAGGAUCACCCAUGUAAGCGACCCAGGCAGUCAGAAGGGUGAUCGACAA | 156 | 44.4 | – | –
CGAUCGUGUAGAGGAUAUGUUAUACAUGAGGAUCACCCAUGUGAGGUGGAAAUAUUUAAUUACAUACAGAAGGCUACACGAUCG | – | – | 269 | 227
CGUGUCGCAUGAGGAUAUGGUCAGCUUUGCUGACCAGAAGGCAUGUCAAUAGACAUGAGGAUCACCCAUGUAGUAAAGACACGA | 416 | 33.9 | – | –
CCUCUUGGGCAAGGAUAUCCUGCGCGGUUCCGGUUCGUGUCUGUCACAUGAGGAUCACCCAUGUGGGAGAAGGUGCCUGCGGUC | – | – | 17.9 | 24.2
UUUGUUUUGCAAGGAUAUGUUUAAUUUUAUUUUCCUUACACAUGAGGAUCACCCAUGUUAUACUUACAGAAGGUGCGUAAUUUG | – | – | 158 | 151
UGUGCGUAUGUGAGGAUAUGCUGGUCCUUGGCUCGGCAGAAGGCACAUGAGGAUCACCCAUGUGGUGUCGUACA | – | – | 227 | 37.5
GGGUACAUCGGAGGAUAUCAAGUAAAUACAUGAGGAUCACCCAUGUCGAUGGAGACAUCGGAGAUUGAGAAGGCCGAUGUACCG | 6 | 5.42 | – | –
GGAUAGGACGGAGGAUAUACGUGCUAGAGAUACUAGCAAAAUUUCCUCACAUGAGGAUCACCCAUGUAGAAGGCUGUCCUAUCG | – | – | 12.2 | 222

Sequence | apparent Kd [1] [nM] | apparent Kd [2] [nM] | apparent Kd [3] [nM] | apparent Kd [4] [nM]
GCAUGUUAUGUCAGGAUAUACCUAUGGAUACAUAGGUAGAAGGGACAUGAGGAUCACCCAUGUCCUAAUCAUGC | – | – | 13.4 | 16.7
CACUGUUUAGAGGAUAUUUACGGGUCACACCCAGGAGAAGGCUGUACAUGAGGAUCACCCAUGUGGUGCGCCUG | – | – | 32.4 | 51.3
UGUCGGAGCAGAGGAUAUUACAUGAGGAUCACCCAUGUAUGAACCAAUAGUUGGAAACAGCAAUGUAAGAAGGCUGCUCCGACA | – | – | 11.5 | 94.6
ACGACGAAAGUCGAACGAUGUAGCAGAAGGACAUGAGGAUCACCCAUGUAAAAUGUAACAGCCAUGUAGGAUAUGCUACAUCGA | – | – | 31.3 | 238
AAGUAUGGAGGAUAUACAUGGAUAUACAUUCAUGUGGACCUACAUGAGGAUCACCCAUGUAGAAGGCCAUAAUA | – | – | 30.7 | 16.6
GGUACUCAAAGAGUACUUGGUCGAACAUGAGGAUCACCCAUGUAGGAUAUGCGAAGCAAGAAGUAGCAGAAGGACAUGUGCAGC | – | – | 14.8 | 43.7
GCAUACAUUCGAGGAUAUCGGUGAACAAAUUAACGAGAAGGCGAUAUAAUUUUUAAACUUAUAGACAUGAGGAUCACCCAUGUA | 23.7 | 20.6 | – | –
AAGUCGUGAGGAUAUACAUGGAUAUACAUUUAUGUAGAACUACAUGAGGAUCACCCAUGUAGAAGGCACGAAUA | – | – | 56.2 | 147
UCCUGAUUGAGAGGUAGGAGUGGUAGAAGGCGACCGGUGCCAGAUGACAUGAGGAUCACCCAUGUCGAGGAUAUACCACUGAAU | – | – | 7.38 | 12.4
UCGCUGCGAGGAUAUACAUGAGGAUCACCCAUGUACGGGUCCGGGUCUUCGUCUAUUGGUAGAAGGCGCAGUGA | – | – | 54.2 | 277
GUAUUAAAGAUCCAUUUAUUCAACAUGAGGAUCACCCAUGUGCAGGAUAUCGUGUGUUUUAUAUUCGAGAAGGGCAAAUUCAUU | – | – | 44.6 | 104
UAGAUGGGAGGAUAUGCAUAGAUACAGAUUCGUGUAGUGCUACAUGAGGAUCACCCAUGUAGAAGGCCCGUCUU | – | – | 14.8 | 37.6
AGAUGUACCUAGGAUAUCCGUCUUAUUGGACUAGGAGAAGGAGGUACAUGAGGAUCACCCAUGUAUGACUCCUG | – | – | 11.5 | 14
CACACGAAAGUCGAACGAUGAUCCAGAAGGAGUAUAACAUGACAUGAGGAUCACCCAUGUGCCAACUAGGAUAUGGAUCAUGGG | – | – | 86.3 | 15.1
UGAUCGAGAGAUCUUAGAUUCUGGUAGGAUAUACAACAGUUGCGCUUUACAUGAGGAUCACCCAUGUAGAAGGACUAGAGUCUA | – | – | 7.55 | 8.78
UUCAUCAGUGAAGGAUAUCUAUGUCCAACAUGAGGAUCACCCAUGUUGAGGAUUACCUAUGUGUAGGAGAAGGUCAAUAUAACU | 6.79 | 6.1 | – | –
CUCUUGUCAGGAUAUUAUGGACGAUAGCAGGGCUACGUCAGUGAGAAGGGACAUGAGGAUCACCCAUGUAAAAU | – | – | 83.6 | 55.2
AAAAGCAGAGGAUAUACAUAAUUAUGACGAAAGUCAUAAAAACAUGAGGAUCACCCAUGUAGAAGGCUGCAAAA | – | – | 24.4 | 34.1
UUAAUGUGAGGAUAUCAGGUGUGCUAGCGUACUGGUACAUCUGAGAAGGCACAUGAGGAUCACCCAUGUUCUUC | – | – | 37 | 135

Sequence | apparent Kd [1] [nM] | apparent Kd [2] [nM] | apparent Kd [3] [nM] | apparent Kd [4] [nM]
UUUCUUGGGCAAGGAUAUCCUGUGCGGUUCCGGCUCGUGUCUGUCACAUGAGGAUCACCCAUGUGGGAGAAGGUGCCUGCAGUC | – | – | 6.22 | 7.07
CAAUUUAUAUCAGGAUAUACAAUACAAUGAUUAGUAGAAGGGAUUAAUACAUGAGGAUCACCCAUGUCAUGUGUCAUAAUAACC | – | – | 24.2 | 19.1
CUCAUGUCAGGAUAUCAGUAGUAAAAAAAAAAAAUUACUACUGAGAAGGGACAUGAGGAUCACCCAUGUCACUU | – | – | 27.1 | 28.7
UAUUUACAUGAGGAUCACCCAUGUCAGGAUAUGCGUCUAUCGUCGAAAGACGAUAGUUGCAGAAGGGACAAUAU | – | – | 62.8 | 123
UUCUUACAUGAGGAUCACCCAUGUCAGGAUAUCUCCACACUGCGCUUGCGCAGUGUAUAGAGAAGGGACAGGCU | – | – | 49.4 | 47.5
UUAAUUAAUUAAUUGCAGAAUUACAUGAGGAUCACCCAUGUAUAGGAUAUCGUCAGGAAUACUGACGAGAAGGAUACAUACUGC | – | – | 17.9 | 26.6
GGUCCAUUAUGAGGAUAUGGCACCUUAUUGGUGCCAGAAGGCAUGUCUAUAGACAUGAGGAUCACCCAUGUAAUAAAUUGGACC | 494 | 50.5 | – | –
AGUUAAUAUCGAGGAUAUGUCUAGACACAUGAGGAUCACCCAUGUAUGUGUAUAGAAGGCGAAAAUAACAGCAUGUUACAUGCA | 37.4 | 19.9 | – | –
AGUGUGUGGCAGGAUAUUCCGGUCGUGGGUCGGGAAGAAGGGUCUACAUGAGGAUCACCCAUGUGAGCGGUUGA | – | – | 210 | 241
CGUAUGUCAGGAUAUGUGUAUGCCGGUCAGGGCGAGCGGCAGCAGAAGGGACAUGAGGAUCACCCAUGUUCGGG | – | – | 59.6 | 116
GGUGCGUUUGUGAGGAUAUGCUGGUCCUUGGAUCCGCAGAAGGCACAUGAGGAUCACCCAUGUGGUGUCGUACC | – | – | 289 | 40.3
UGAUUUCAUGUAGGAUAUGCUUGGCGAAGCUACGCAGAAGGACAUGAGGAUCACCCAUGUUUUAGCGUCUGAGUAUAGAUUCUA | – | – | 30.6 | 187
AAAAAGUCAGGAUAUAGAAAAGGUCACGAAAGUGACAAAGGCUAGAAGGGACAUGAGGAUCACCCAUGUAAAAA | – | – | 31.9 | 31.1
GCCUCAGAAUUAAUUGUGAGAAGCAGAAGGCUAUAUCUUAUGUUAGACAUGAGGAUCACCCAUGUAGAGGAUAUGCUGUUACAG | – | – | 7.84 | 12
UAAGAGUGAGGAUAUACGUCGCUGGUCCGGAUGGACGCAUGACAUGAGGAUCACCCAUGUAGAAGGCACAAAAC | – | – | 35 | 130
UUUUACAUAGGAUAUAGUUUGUUGUACAUGAGGAUCACCCAUGUUUUUGGUUGUGCUUUUCUAGAAGGAUGUUUCU | – | – | 47.7 | 41.7
UUAAUGACUGUGAGGAUAUCGGAUAGAUAGAUAUUCGAGAAGGUACAUGAGGAUCACCCAUGUGUGAUUAGAGA | – | – | 245 | 291
GGGUACAUCGGAGGAUAUCAUGUACAUACAUGAGGAUCACCCAUGUCGAUGGAGACAUCGGAGAUUGAGAAGGCCGAUGUACCG | 230 | 9.27 | – | –
